# Measurements reported in ChEMBL document CHEMBL2176905 (J Med Chem, 2012).
# Structures can show the parent of a compound that is named as a salt. The source made the active and inactive calls. No cut-off for these calls is given here. Residues, ends and D or L forms follow the SMILES beside them. *: point of attachment. PhAc = O=C(Cc1ccccc1)*; Tfa = O=C(C(F)(F)F)*; NHBu = CCCCN*
# Columns and labels:
# Neutrophil elastase [1] = target: T1, Neutrophil elastase (Homo sapiens, UniProt P08246); test: Inhibition of human neutrophil elastase
# T1 sequence (P08246 whole entry): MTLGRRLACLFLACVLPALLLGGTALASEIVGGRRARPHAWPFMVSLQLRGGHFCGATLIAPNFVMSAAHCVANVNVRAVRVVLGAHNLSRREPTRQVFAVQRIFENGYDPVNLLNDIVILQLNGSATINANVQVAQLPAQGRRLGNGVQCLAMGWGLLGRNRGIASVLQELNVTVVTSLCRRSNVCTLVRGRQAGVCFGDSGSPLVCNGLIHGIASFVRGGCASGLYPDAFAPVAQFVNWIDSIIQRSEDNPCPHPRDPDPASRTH
# Neutrophil elastase [2] = target: T1, Neutrophil elastase; test: Inhibition of human neutrophil elastase assessed as hydrolysis of N-succinyl-Ala-Ala-Pro-Val-p-nitroanilide incubated for 2 hrs measured for 20 mins by microplate reader analysis
# Procedure, shortened: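 HNE (stock 2.8 μM in pH 5.5 acetate/0.5 M NaCl; final 30 nM) preincubated 2 h at 25 °C with inhibitor (final 0.5−50 μM, 7 concentrations) in 0.1 M HEPES, 0.5 M NaCl, pH 7.25, 5.5% DMSO. Suc-Ala-Ala-Pro-Val-pNA added (final 0.35 mM). Hydrolysis rate read kinetically at 405 nm, 25 °C, 20 min. Duplicates; IC50 derived.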
# Prothrombin [3] = target: T2, Prothrombin (Homo sapiens, UniProt P00734); test: Inhibition of thrombin assessed as hydrolysis of H-D-Pro-L-Phe-L-Arg-p-nitroanilide at 100 uM incubated for 2 hrs measured for 20 mins by microplate reader analysis
# Procedure, shortened: (§1)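 Counter-screen in 0.1 M HEPES with 0.5 M NaCl, pH 7.25, 96-well format, duplicates. Chymotrypsin, trypsin and porcine pancreatic elastase were commercial; thrombin and plasminogen were purified in-house. Chromogenic substrate hydrolysis followed kinetically at 405 nm on a plate reader. Test compounds up to 100 μM maximum; AEBSF run as irreversible positive control with IC50 determined.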
# Plasminogen [4] = target: T3, Plasminogen (Homo sapiens, UniProt P00747); test: Inhibition of plasmin assessed as hydrolysis of H-D-Val-L-Leu-L-Lys-p-nitroanilide at 100 uM incubated for 2 hrs measured for 20 mins by microplate reader analysis; procedure, shortened: as §1
# [5] = Inhibition of trypsin assessed as hydrolysis of H-D-Pro-L-Phe-L-Arg-p-nitroanilide at 100 uM incubated for 2 hrs measured for 20 mins by microplate reader analysis; procedure, shortened: as §1
# Neutrophil elastase [6] = target: T1, Neutrophil elastase; test: Uncompetitive inhibition of human neutrophil elastase assessed as hydrolysis of N-succinyl-Ala-Ala-Pro-Val-p-nitroanilide incubated for 2 hrs measured for 20 mins by Dixon and Cornish-Bowden analysis
# Procedure, shortened: (§2)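 Mechanism study: HNE (final 30 nM) preincubated 2 h at 25 °C with inhibitor (final 5−20 μM, 3 concentrations) in 0.1 M HEPES, 0.5 M NaCl, pH 7.25, 5.5% DMSO. Suc-Ala-Ala-Pro-Val-pNA added at two final levels, 0.0875 or 0.35 mM. Rate followed at 405 nm, 25 °C, 20 min. Duplicates; Dixon and Cornish-Bowden plots.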
# [7] = target: Pancreatic elastase (Sus scrofa) (UniProt P08419+P00772); test: Inhibition of porcine pancreatic elastase assessed as hydrolysis of N-succinyl-Ala-Ala-Ala-p-nitroanilide at 100 uM incubated for 2 hrs measured for 20 mins by microplate reader analysis; type: protein assay; procedure, shortened: as §1
# [8] = target: T4, Cathepsin G (Homo sapiens) (UniProt P08311); test: Inhibition of cathepsin G assessed as hydrolysis of N-succinyl-Ala-Ala-Pro-Phe-p-nitroanilide at 100 uM incubated for 2 hrs measured for 20 mins by microplate reader analysis
# T4 sequence (whole entry): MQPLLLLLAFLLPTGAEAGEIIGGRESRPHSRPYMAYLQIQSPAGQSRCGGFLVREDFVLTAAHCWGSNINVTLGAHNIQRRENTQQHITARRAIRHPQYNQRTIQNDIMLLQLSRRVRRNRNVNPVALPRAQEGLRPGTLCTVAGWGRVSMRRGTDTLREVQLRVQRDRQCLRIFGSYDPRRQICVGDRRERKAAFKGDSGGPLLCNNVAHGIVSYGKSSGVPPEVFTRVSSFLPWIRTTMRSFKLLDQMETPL
# [9] = Inhibition of chymotrypsin assessed as hydrolysis of N-succinyl-Ala-Ala-Pro-Phe-p-nitroanilide at 100 uM incubated for 2 hrs measured for 20 mins by microplate reader analysis; procedure, shortened: as §1
# [10] = Inhibition of HIV protease; parameters: species or system Human immunodeficiency virus
# Prothrombin [11] = target: T2, Prothrombin; test: Inhibition of thrombin assessed as hydrolysis of H-D-Pro-L-Phe-L-Arg-p-nitroanilide incubated for 2 hrs measured for 20 mins by microplate reader analysis; procedure, shortened: as §1
# Pancreatic elastase = Pancreatic elastase (Sus scrofa, UniProt P08419+P00772); test: Inhibition of porcine pancreatic elastase assessed as hydrolysis of N-succinyl-Ala-Ala-Ala-p-nitroanilide incubated for 2 hrs measured for 20 mins by microplate reader analysis; type: protein assay
# Procedure, shortened: (§3)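 Selectivity panel run in duplicate in 0.1 M HEPES with 0.5 M NaCl, pH 7.25. p-Nitroanilide release was followed kinetically at 405 nm, with inhibitor tested up to 100 μM maximum. Plasmin came from plasminogen purified in-house; porcine pancreatic elastase was commercial. IC50 values were determined.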
# Plasminogen [12] = target: T3, Plasminogen; test: Inhibition of plasmin assessed as hydrolysis of H-D-Val-L-Leu-L-Lys-p-nitroanilide incubated for 2 hrs measured for 20 mins by microplate reader analysis; procedure, shortened: as §3
# [13] = Inhibition of chymotrypsin assessed as hydrolysis of N-succinyl-Ala-Ala-Pro-Phe-p-nitroanilide incubated for 2 hrs measured for 20 mins by microplate reader analysis; procedure, shortened: as §1
# [14] = Inhibition of trypsin assessed as hydrolysis of H-D-Pro-L-Phe-L-Arg-p-nitroanilide incubated for 2 hrs measured for 20 mins by microplate reader analysis; procedure, shortened: as §1
# Neutrophil elastase [15] = target: T1, Neutrophil elastase; test: Noncompetitive inhibition of human neutrophil elastase assessed as hydrolysis of N-succinyl-Ala-Ala-Pro-Val-p-nitroanilide incubated for 2 hrs measured for 20 mins by Dixon and Cornish-Bowden analysis; procedure, shortened: as §2
# Cathepsin G = target: T5, Cathepsin G (Homo sapiens, UniProt P08311); test: Inhibition of cathepsin G assessed as hydrolysis of N-succinyl-Ala-Ala-Pro-Phe-p-nitroanilide incubated for 2 hrs measured for 20 mins by microplate reader analysis
# T5 sequence (P08311 whole entry): T4 sequence (whole entry)
# T3 sequence (P00747 97-580 limits assumed): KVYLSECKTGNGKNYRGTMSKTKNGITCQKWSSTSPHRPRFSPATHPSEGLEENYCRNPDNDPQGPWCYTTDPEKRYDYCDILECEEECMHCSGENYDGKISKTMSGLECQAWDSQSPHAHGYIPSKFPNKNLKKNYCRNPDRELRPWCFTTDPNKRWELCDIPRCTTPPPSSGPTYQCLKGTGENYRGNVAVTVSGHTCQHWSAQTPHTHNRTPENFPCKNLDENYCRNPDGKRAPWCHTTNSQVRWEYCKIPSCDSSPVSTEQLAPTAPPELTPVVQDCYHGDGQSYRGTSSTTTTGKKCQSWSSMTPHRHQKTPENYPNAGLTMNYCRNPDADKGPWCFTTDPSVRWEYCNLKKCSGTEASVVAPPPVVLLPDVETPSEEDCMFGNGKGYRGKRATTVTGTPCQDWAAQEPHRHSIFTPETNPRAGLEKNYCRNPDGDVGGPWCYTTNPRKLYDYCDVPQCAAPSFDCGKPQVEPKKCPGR
# T3 sequence (P00747 581-810 limits assumed): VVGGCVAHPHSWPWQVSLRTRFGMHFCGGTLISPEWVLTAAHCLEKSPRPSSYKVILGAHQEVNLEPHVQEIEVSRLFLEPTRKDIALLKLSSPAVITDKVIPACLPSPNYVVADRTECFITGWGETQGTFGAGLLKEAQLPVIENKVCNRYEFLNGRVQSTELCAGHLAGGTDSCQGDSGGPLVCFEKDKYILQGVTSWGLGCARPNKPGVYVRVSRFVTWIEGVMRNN
smiles,measurement,setting,value
CCCCNC(=O)CC[Si](O)(O)[C@H](CC(C)C)NC(=O)[C@@H](NC(=O)Cc1ccc2ccccc2c1)[C@@H](C)CC,IC50,Neutrophil elastase [1],0.3 µM
CCCCNC(=O)CNC(=O)[C@H](CC(C)C)NC(=O)[C@@H](NC(=O)C(F)(F)F)[C@@H](C)CC (Tfa-Ile-Leu-Gly-NHBu),IC50,Neutrophil elastase [2],> 200 µM
CCCCNC(=O)CC[Si](O)(O)[C@H](CC(C)C)NC(=O)[C@@H](NC(C)=O)[C@@H](C)CC,IC50,Neutrophil elastase [2],> 200 µM
CC[C@H](C)[C@H](NC(=O)Cc1ccc2ccccc2c1)C(=O)N[C@@H](CC(C)C)[Si](C)(O)O,IC50,Neutrophil elastase [2],39 µM
CCCCNC(=O)CC[Si](O)(O)[C@H](CC(C)C)NC(=O)[C@@H](NC(=O)Cc1ccccc1)[C@@H](C)CC,inhibition,Prothrombin [3],inactive
same,inhibition,Plasminogen [4],inactive
same,inhibition,[5],inactive
same,Ki,Neutrophil elastase [6],5 µM
same,inhibition,[7],inactive
same,inhibition,[8],inactive
same,inhibition,[9],inactive
same,IC50,Neutrophil elastase [2],38 µM
CCCCNC(=O)CC[Si](O)(O)[C@@H](CC(C)C)NC(=O)[C@@H](NC(=O)Cc1ccc2ccccc2c1)[C@@H](C)CC,inhibition,Prothrombin [3],inactive
same,inhibition,Plasminogen [4],inactive
same,inhibition,[5],inactive
same,Ki,Neutrophil elastase [6],3.5 µM
same,inhibition,[7],inactive
same,inhibition,[8],inactive
same,inhibition,[9],inactive
same,IC50,Neutrophil elastase [1],0.3 µM
same,IC50,Neutrophil elastase [2],18 µM
CCCCNC(=O)CNC(=O)[C@H](CC(C)C)NC(=O)[C@@H](NC(C)=O)[C@@H](C)CC (Ac-Ile-Leu-Gly-NHBu),IC50,Neutrophil elastase [2],> 200 µM
CCCCNC(=O)CC[Si](O)(O)[C@H](CC(C)C)NC(=O)[C@@H](NC(=O)c1ccc2ccccc2c1)[C@@H](C)CC,inhibition,Prothrombin [3],inactive
same,inhibition,Plasminogen [4],inactive
same,inhibition,[5],inactive
same,Ki,Neutrophil elastase [6],4 µM
same,inhibition,[7],inactive
same,inhibition,[8],inactive
same,inhibition,[9],inactive
same,IC50,Neutrophil elastase [2],16 µM
O=C(N[C@H]1c2ccccc2C[C@H]1O)[C@H](Cc1ccccc1)C[Si](O)(O)C[C@@H](Cc1ccccc1)C(=O)N[C@H]1c2ccccc2C[C@H]1O,Ki,[10],0.0027 µM
CCCCNC(=O)CNC(=O)[C@H](CC(C)C)NC(=O)[C@@H](NC(=O)Cc1ccc2ccccc2c1)[C@@H](C)CC,IC50,Prothrombin [11],100 µM
same,IC50,Pancreatic elastase,55 µM
same,IC50,Plasminogen [12],99 µM
same,IC50,[13],150 µM
same,inhibition,[8],inactive
same,IC50,Neutrophil elastase [2],14 µM
same,IC50,[14],89 µM
same,Ki,Neutrophil elastase [15],18 µM
CCCCNC(=O)CNC(=O)[C@H](CC(C)C)NC(=O)[C@@H](NC(=O)Cc1ccccc1)[C@@H](C)CC (PhAc-Ile-Leu-Gly-NHBu),IC50,Neutrophil elastase [2],51 µM
Cl.NCCc1ccc(S(=O)(=O)F)cc1 [4-AMINOETHYLBENZENESULFONYL FLUORIDE HYDROCHLORIDE],IC50,Prothrombin [11],62 µM
same,IC50,Pancreatic elastase,160 µM
same,IC50,Plasminogen [12],240 µM
same,IC50,[13],12 µM
same,IC50,[14],10 µM
same,IC50,Cathepsin G,250 µM
CCCCNC(=O)CC[Si](O)(O)[C@H](CC(C)C)NC(=O)[C@@H](NC(=O)C(F)(F)F)[C@@H](C)CC,IC50,Neutrophil elastase [2],46 µM
CCCCNC(=O)CC[Si](c1ccccc1)(c1ccccc1)[C@H](CC(C)C)NC(=O)[C@@H](NC(=O)Cc1ccc2ccccc2c1)[C@@H](C)CC,IC50,Prothrombin [11],92 µM
same,inhibition,Plasminogen [4],inactive
same,inhibition,[7],inactive
same,IC50,[13],110 µM
same,IC50,Neutrophil elastase [2],14 µM
same,IC50,[14],58 µM
same,Ki,Neutrophil elastase [15],13 µM
